Tests used:
[1] = tested on: Human immunodeficiency virus 1; test: Antiviral activity against wild-type HIV1 pNL4-3 infected in human MT4 cells assessed as inhibition of virus-induced cytopathic effect after 5 days in absence of human serum by MTT assay; assay type: functional, organism-based; settings: Human immunodeficiency virus 1, pNL4-3, MT4, 120 h
Procedure, shortened: (§1)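 MT-4 cells inoculated with HIV-1 pNL4-3, then given an equal volume of compound at several concentrations in 1% DMSO solution with 10% FBS. Incubated 5 days at 37 °C in CO2, in triplicate. MTT read by optical density, percent reduction of cytopathic effect calculated, and EC50 fitted to the median-effect equation. Values averaged over n = 3; the 50% human serum condition was run alongside.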

[2] = tested on: Human immunodeficiency virus 1; test: Antiviral activity against wild-type HIV1 pNL4-3 infected in human MT4 cells assessed as inhibition of virus-induced cytopathic effect after 5 days in presence of 50 % of human serum by MTT assay; assay type: functional, organism-based; settings: Human immunodeficiency virus 1, pNL4-3, MT4, 120 h; procedure, shortened: as §1
[3] = Cytotoxicity against human MT4 cells after 5 days by MTT assay; assay type: cell-based; settings: read-out: TD50
Procedure, shortened: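 Uninfected MT-4 cells given compound at several concentrations in 1% DMSO solution with 10% FBS. Incubated 5 days at 37 °C in CO2, in triplicate. Viability read by MTT optical density, with TD50 taken as the cytotoxic measure.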

[4] = tested on: Human immunodeficiency virus 1; test: Ratio of EC50 for wild-type HIV1 pNL4-3 infected in human MT4 in presence of 50% of human serum to EC50 for wild-type HIV-1 pNL4-3 infected in human MT4 in absence of human serum; assay type: functional
Procedure, shortened: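 Serum binding effect calculated as the pNL4-3 EC50 in 50% human serum divided by the EC50 in 0% serum, using MT-4 cytopathic-effect MTT assays run for 5 days at 37 °C.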

[5] = Ratio of EC50 for inhibition of protease L10F/V32I/M46I/I47V/Q58E/I84V mutant in HIV1 A17 infected in human MT4 cells to EC50 for wild-type HIV-1 pNL4-3 infected in human MT4 cells; assay type: functional, Human immunodeficiency virus 1
Procedure, shortened: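 Ratio of EC50 values from MT-4 cytopathic-effect MTT assays (5 days, 37 °C, triplicate, median-effect fit). Numerator is LPV-resistant strain A1711, denominator is wild-type HIV-1 pNL4-3.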

[6] = biological target: Protease (Human immunodeficiency virus 1) (UniProt Q9YQ12); test: Inhibition of recombinant HIV1 protease at 1 nM using H-Lys-Ala-Arg-Val-Tyr-Phe(p-NO2)-Glu-Ala-Nle-NH2 as substrate preincubated for 5 mins followed by substrate addition measured after 3 hrs by fluorescence-based assay
Procedure, shortened: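 Recombinant HIV-1 protease (40 ng/mL stock in pH 5.0 acetate/EDTA/NaCl/2-mercaptoethanol/NP-40/glycerol) mixed with inhibitor (10 nM solution in DMSO) in 200 mM MES-NaOH pH 5.5 with 2 mM DTT, 2 mM EDTA and 1 M NaCl. Preincubated 5 min at 37 °C, then 1.0 mM substrate solution added and incubated 3 h at 37 °C. Stopped with 1 N HCl. The Lys-Ala-Arg-Val-Tyr-OH product was quantified by RP-HPLC with fluorescence (Ex 275, Em 305 nm). Single determination.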

[7] = Ratio of EC50 for inhibition of HIV1 A17 protease L10F/V32I/M46I/I47V/Q58E/I84V mutant infected in human MT4 cells to EC50 for wild-type HIV-1 3B infected in human MT4 cells; assay type: functional, Human immunodeficiency virus 1
[8] = tested on: Human immunodeficiency virus 1; test: Antiviral activity against wild-type HIV1 3B infected in human MT4 cells assessed as inhibition of virus-induced cytopathic effect after 5 days by MTT assay; assay type: functional, organism-based; settings: Human immunodeficiency virus 1, 3B, MT4, 120 h
[9] = tested on: Human immunodeficiency virus 1; test: Antiviral activity against wild-type HIV1 pNL4-3 infected in CMVdeltaR8.91 transfected 293T cells after 48 hrs by lentiviral vector-based luciferase reporter gene assay; assay type: functional, organism-based; settings: Human immunodeficiency virus 1, pNL4-3, HEK-293T
Procedure, shortened: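 pNL4-3-based luciferase reporter lentiviral vector made by transfecting 293T cells with pCMV-ΔR8.91 (wild-type or V32I/L33F/I54M/V82I or V32I/L33F/I54M/I84V protease) plus luciferase transfer and envelope plasmids, with or without inhibitor. After 48 h, fresh 293T cells infected with vector. IC50 for suppression of luciferase transduction taken from dose-response curve.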

[10] = tested on: Human immunodeficiency virus 1; test: Ratio of EC50 for wild-type HIV1 3B infected in human MT4 in presence of 50% of huma serum to EC50 for wild-type HIV-1 pNL4-3 infected in human MT4 in absence of human serum; assay type: functional
Procedure, shortened: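 Serum binding effect: EC50 measured with 50% human serum divided by EC50 measured without serum. Each EC50 came from protection of MT-4 cells from HIV-induced cytopathic effect. Infected cells were exposed to several compound concentrations in 1% DMSO with 10% FBS for 5 days at 37 °C in triplicate, read by MTT optical density, and fitted to a median-effect equation.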

[11] = tested on: Human immunodeficiency virus 1; test: Antiviral activity against wild-type HIV1 3B infected in human MT4 cells assessed as inhibition of virus-induced cytopathic effect after 5 days in presence of 50 % of human serum by MTT assay; assay type: functional, organism-based; settings: Human immunodeficiency virus 1, 3B, MT4, 120 h
[12] = tested on: Human immunodeficiency virus 1; test: Antiviral activity against wild-type HIV1 3B infected in human MT4 cells assessed as inhibition of virus-induced cytopathic effect after 5 days in absence of human serum by MTT assay; assay type: functional, organism-based; settings: Human immunodeficiency virus 1, 3B, MT4, 120 h
[13] = tested on: Human immunodeficiency virus 1; test: Ratio of EC50 for wild-type HIV1 3B infected in human MT4 in presence of 50% of huma serum to EC50 for wild-type HIV-1 3B infected in human MT4 in absence of human serum; assay type: functional

SMILES | EC50 [1] [nM] | EC50 [2] [nM] | Ratio EC50 [4] | inhibition [6] [%] | other results
Cc1cccc(C)c1CNC(=O)[C@H]1N(C(=O)[C@@H](O)[C@H](Cc2ccccc2)NC(=O)[C@@H](NC(=O)COc2cccc(Nc3ccccc3)c2)[C@H]2CCOC2)CSC1(C)C | 5 | 103 | 21 | 93 | CC50 at 120 h [3]: 39000 nM; Ratio EC50 [5]: 45
Cc1ccccc1CNC(=O)[C@H]1N(C(=O)[C@@H](O)[C@H](Cc2ccccc2)NC(=O)[C@@H](NC(=O)c2cnc3ccccc3n2)[C@H]2CCOC2)CSC1(C)C | 4 | 84 | 21 | 97 | CC50 at 120 h [3]: 10000 nM; Ratio EC50 [5]: 24
C=CCNC(=O)[C@H]1N(C(=O)[C@@H](O)[C@H](Cc2ccccc2)NC(=O)[C@@H](NC(=O)COc2cccc(N(C)C)c2)[C@H]2CCOC2)CSC1(C)C | 8 | 190 | 24 | 95 | 
C=C(C)CNC(=O)[C@H]1N(C(=O)[C@@H](O)[C@H](Cc2ccccc2)NC(=O)[C@@H](NC(=O)COc2cccc(N(C)C)c2)[C@H]2CCOC2)CSC1(C)C | 7 | 49 | 7 | 97 | 
Cc1ccccc1CNC(=O)[C@H]1N(C(=O)[C@@H](O)[C@H](Cc2ccccc2)NC(=O)[C@@H](NC(=O)COc2cccc3cnccc23)[C@H]2CCOC2)CSC1(C)C | 21 | 4350 | 207 | 97 | 
CN(C)c1cccc(OCC(=O)N[C@H](C(=O)N[C@@H](Cc2ccccc2)[C@H](O)C(=O)N2CSC(C)(C)[C@H]2C(=O)NC/C=C\CO)[C@H]2CCOC2)c1 | 567 | 2050 | 3.6 | 94 | 
COc1cccc2cc(C(=O)N[C@H](C(=O)N[C@@H](Cc3ccccc3)[C@H](O)C(=O)N3CSC(C)(C)[C@H]3C(=O)NCc3c(C)cccc3C)C(C)C)oc12 |  |  |  | 95 | Ratio EC50 [7]: >103; EC50 [8]: < 3 nM
Cc1cccc(C)c1CNC(=O)[C@H]1N(C(=O)[C@@H](O)[C@H](Cc2ccccc2)NC(=O)[C@@H](NC(=O)c2cc3ccccc3o2)[C@H]2CCOC2)CSC1(C)C | 12 | 90 | 7.5 | 97 | CC50 at 120 h [3]: 38000 nM; Ratio EC50 [5]: 57
Cc1cccc(C)c1OCC(=O)N[C@@H](Cc1ccccc1)[C@@H](O)C[C@H](Cc1ccccc1)NC(=O)[C@H](C(C)C)N1CCCNC1=O [LOPINAVIR] |  |  |  |  | CC50 at 120 h [3]: > 10000 nM
Cc1cccc(C)c1CNC(=O)[C@H]1N(C(=O)[C@@H](O)[C@H](Cc2ccccc2)NC(=O)[C@H](CC(N)=O)NC(=O)c2cc3ccccc3o2)CSC1(C)C |  |  |  | 97 | Ratio EC50 [7]: 1.6; EC50 [8]: 38 nM
CC(C)CN(C[C@@H](O)[C@H](Cc1ccccc1)NC(=O)O[C@H]1CO[C@H]2OCC[C@H]21)S(=O)(=O)c1ccc(N)cc1 |  |  |  |  | EC50 [9]: 0.82 nM
Cc1cccc(C)c1CNC(=O)[C@H]1N(C(=O)[C@@H](O)[C@H](Cc2ccccc2)NC(=O)[C@@H](NC(=O)c2cc(=O)c3ccccc3o2)[C@H]2CCOC2)CSC1(C)C | 5 | 115 | 23 | 98 | 
Cc1cccc(C)c1CNC(=O)[C@H]1N(C(=O)[C@@H](O)[C@H](Cc2ccccc2)NC(=O)[C@@H](NC(=O)COc2cccc3cnccc23)[C@H]2CCOC2)CSC1(C)C | 60 | 143 | 2.4 | 98 | 
Cc1ccccc1CNC(=O)[C@H]1N(C(=O)[C@@H](O)[C@H](Cc2ccccc2)NC(=O)[C@@H](NC(=O)c2ccc3ccccc3n2)[C@H]2CCOC2)CSC1(C)C | < 3 | 411 | >137 | 96 | 
CN(C)c1cccc(OCC(=O)N[C@H](C(=O)N[C@@H](Cc2ccccc2)[C@H](O)C(=O)N2CSC(C)(C)[C@H]2C(=O)N[C@H]2CCc3ccccc32)[C@H]2CCOC2)c1 | 5 | 30 | 6 | 97 | 
Cc1cccc(C)c1CNC(=O)[C@H]1N(C(=O)[C@@H](O)[C@H](Cc2ccccc2)NC(=O)[C@@H](NC(=O)c2cc3ccccc3o2)C(C)C)CSC1(C)C |  |  |  | 93 | Ratio EC50 [7]: 61; EC50 [8]: 18 nM
Cc1ccccc1CNC(=O)[C@H]1N(C(=O)[C@@H](O)[C@H](Cc2ccccc2)NC(=O)c2cccc(O)c2C)CSC1(C)C | 60 |  |  | 48 | CC50 at 120 h [3]: 23000 nM; Ratio EC50 [10]: 2; Ratio EC50 [5]: 46; EC50 [11]: 114 nM
CN(C)c1cccc(OCC(=O)N[C@H](C(=O)N[C@@H](Cc2ccccc2)[C@H](O)C(=O)N2CSC(C)(C)[C@H]2C(=O)NC2CCCC2)[C@H]2CCOC2)c1 | 10 | 103 | 10 | 93 | 
CN(C)c1cccc(OCC(=O)N[C@H](C(=O)N[C@@H](Cc2ccccc2)[C@H](O)C(=O)N2CSC(C)(C)[C@H]2C(=O)N[C@H]2c3ccccc3C[C@H]2O)[C@H]2CCOC2)c1 | 4 | 79 | 20 | 95 | 
COc1cccc2cc(C(=O)N[C@@H](CC(N)=O)C(=O)N[C@@H](Cc3ccccc3)[C@H](O)C(=O)N3CSC(C)(C)[C@H]3C(=O)NCc3c(C)cccc3C)oc12 | 60 |  |  | 96 | Ratio EC50 [5]: 1.4
Cc1ccccc1CNC(=O)[C@H]1N(C(=O)[C@@H](O)[C@H](Cc2ccccc2)NC(=O)[C@@H](NC(=O)c2cnc3ccccc3n2)[C@@H]2CCOC2)CSC1(C)C | 12 | 131 | 11 | 86 | 
Cc1cccc(C)c1CNC(=O)[C@H]1N(C(=O)[C@@H](O)[C@H](Cc2ccccc2)NC(=O)[C@@H](NC(=O)COc2cccc(N(C)C)c2)[C@H]2CCOC2)CSC1(C)C | < 3 | 15 | >5 | 97 | CC50 at 120 h [3]: 60000 nM; Ratio EC50 [5]: >55
Cc1ccccc1CNC(=O)[C@H]1N(C(=O)[C@@H](O)[C@H](Cc2ccccc2)NC(=O)[C@@H](NC(=O)c2ccc3ccccc3n2)[C@@H]2CCOC2)CSC1(C)C | 26 | 602 | 23 | 69 | 
CSC[C@H](NC(=O)COc1cccc2cnccc12)C(=O)N[C@@H](Cc1ccccc1)[C@H](O)C(=O)N1CSC[C@H]1C(=O)NC(C)(C)C |  |  |  | 14 | EC50 [12]: 176 nM; EC50 [11]: 2880 nM; Ratio EC50 [13]: 16

Reference: ChEMBL document CHEMBL4138310 (J Med Chem, 2018)
